For data set [1], the system named is Plasmodium berghei. As to the kind of experiment: Antimalarial activity against Plasmodium berghei infected in Swiss Webster mouse assessed as mouse survival rate at 11 mg/kg administered once daily via oral gavage for 4 consecutive days beginning 1 hr after infection measured on day 10 post infection relative to control. Type of data set: functional. In a few lines: (§1)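 Mice given an intraperitoneal injection of P. berghei-infected erythrocytes taken from a previously infected animal. Oral dosing once daily for 4 consecutive days, starting 1 h after infection. Vehicle: polyethylene glycol 300/propylene glycol/water (weight ratio 55/25/20). Percent survival recorded daily from day 4 to day 20. Chloroquine 30 mg/kg and vehicle-only groups served as controls.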

The subject of data set [2] is Plasmodium berghei. The data set is described as follows: Antimalarial activity against Plasmodium berghei infected in Swiss Webster mouse assessed as mouse survival rate at 11 mg/kg administered once daily via oral gavage for 4 consecutive days beginning 1 hr after infection measured on day 11 post infection relative to control. It is filed as functional. Put shortly: as §1

Data set [3] relates to Plasmodium berghei. As to the kind of experiment: Antimalarial activity against Plasmodium berghei infected in Swiss Webster mouse assessed as mouse survival rate at 1 mg/kg administered once daily via oral gavage for 4 consecutive days beginning 1 hr after infection measured on day 6 post infection relative to control. Type of data set: functional. Put shortly:
as §1

In data set [4] the test system is Plasmodium berghei. As to the kind of experiment: Antimalarial activity against Plasmodium berghei infected in Swiss Webster mouse assessed as mouse survival rate at 1 mg/kg administered once daily via oral gavage for 4 consecutive days beginning 1 hr after infection measured on day 7 post infection relative to control. It is filed as functional. In a few lines:
as §1

Data set [5] relates to Plasmodium berghei. The data set is described as follows: Antimalarial activity against Plasmodium berghei infected in Swiss Webster mouse assessed as mouse survival rate at 0.3 mg/kg administered once daily via oral gavage for 4 consecutive days beginning 1 hr after infection measured on day 4 post infection relative to control. It is filed as functional. In a few lines:
as §1

For data set [6], the system named is Plasmodium berghei. The data set is described as follows: Antimalarial activity against Plasmodium berghei infected in Swiss Webster mouse assessed as mouse survival rate at 3 mg/kg administered once daily via oral gavage for 4 consecutive days beginning 1 hr after infection measured on day 4 post infection relative to control. It is filed as functional. Put shortly: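 P. berghei-infected erythrocytes taken from a previously infected mouse were injected intraperitoneally. Oral dosing, once daily for 4 consecutive days, began 1 h after infection, in polyethylene glycol 300/propylene glycol/water (55/25/20 by weight). Chloroquine at 30 mg/kg was the positive control, with a vehicle-only group. Percent survival was recorded daily from day 4 to day 20.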

The subject of data set [7] is Salmonella typhimurium. The data set is described as follows: Genotoxicity in Salmonella typhimurium TA98 assessed as number of revertants per plate at 500 ug/plate in absence of rat liver S9 fraction by Ames test (reference value: 14 +/- 6). Conditions: salmonella enterica subsp. enterica serovar typhimurium. Type of data set: toxicity.
In data set [8] the test system is Salmonella typhimurium. The data set is described as follows: Genotoxicity in Salmonella typhimurium TA98 assessed as number of revertants per plate at 1500 ug/plate in absence of rat liver S9 fraction by Ames test (reference value: 14 +/- 6). It is filed as toxicity. Conditions: salmonella enterica subsp. enterica serovar typhimurium.
In data set [9] the test system is Salmonella typhimurium. As to the kind of experiment: Genotoxicity in Salmonella typhimurium TA1535 assessed as number of revertants per plate at 50 ug/plate in presence of rat liver S9 fraction by Ames test (reference value: 10). Type of data set: toxicity. Conditions: salmonella enterica subsp. enterica serovar typhimurium. For orientation: The Ames test detects mutagens through reverse mutation in bacteria.

Data set [10] relates to Plasmodium falciparum. As to the kind of experiment: Antimalarial activity against Plasmodium falciparum T9/94 infected in human erythrocytes assessed as reduction in [3H]-hypoxanthine incorporation preincubated for 24 hrs followed by [3H]-hypoxanthine addition measured after 24 hrs by scintillation counting method. Type of data set: functional, cell-based.
Data set [11] has as its system Lymphocyte. As to the kind of experiment: Genotoxicity in human lymphocytes assessed as increase in frequency of micronucleated cells at 80 ug/mL after 3 hrs in presence of rat liver S9 fraction by micronucleus assay (reference value: 0.63%). Type of data set: toxicity, cell-based. Conditions: s9, 3 h.
Data set [12] in a line: AUC (0 to infinity) in Beagle dog at 5 mg/kg, po via gavage by HPLC/MS analysis. Type of data set: ADME, organism-based, Canis lupus familiaris. Details: dose 5 mg/kg, time infinity, route oral. The note with it: in vivo.
The subject of data set [13] is Salmonella typhimurium. As to the kind of experiment: Genotoxicity in Salmonella typhimurium TA98 assessed as number of revertants per plate at 50 ug/plate in absence of rat liver S9 fraction by Ames test (reference value: 14 +/- 6). It is filed as toxicity. The note with it: salmonella enterica subsp. enterica serovar typhimurium.
In data set [14] the test system is Salmonella typhimurium. The data set is described as follows: Genotoxicity in Salmonella typhimurium TA100 assessed as number of revertants per plate at 5000 ug/plate in absence of rat liver S9 fraction by Ames test (reference value: 154 +/- 9). Type of data set: toxicity. The note with it: salmonella enterica subsp. enterica serovar typhimurium.
For data set [15], the system named is Salmonella typhimurium. The data set is described as follows: Genotoxicity in Salmonella typhimurium TA98 assessed as number of revertants per plate at 15 ug/plate in presence of rat liver S9 fraction by Ames test (reference value: 19 +/- 8). Type of data set: toxicity. Conditions: salmonella enterica subsp. enterica serovar typhimurium.
For data set [16], the system named is Salmonella typhimurium. As to the kind of experiment: Genotoxicity in Salmonella typhimurium TA100 assessed as number of revertants per plate at 150 ug/plate in absence of rat liver S9 fraction by Ames test (reference value: 154 +/- 9). Type of data set: toxicity. The note with it: salmonella enterica subsp. enterica serovar typhimurium.
Data set [17] can be described thus: AUC (0 to infinity) in Sprague-Dawley rat at 5 mg/kg, iv by HPLC/MS analysis. Type of data set: ADME, organism-based. Conditions: in vivo. Also on record: dose 5 mg/kg, route intravenous, time infinity.
In data set [18] the test system is Salmonella typhimurium. The data set is described as follows: Genotoxicity in Salmonella typhimurium TA100 assessed as number of revertants per plate at 500 ug/plate in absence of rat liver S9 fraction by Ames test (reference value: 154 +/- 9). Type of data set: toxicity. Conditions: salmonella enterica subsp. enterica serovar typhimurium.
For data set [19], the system named is Escherichia coli. As to the kind of experiment: Genotoxicity in Escherichia coli WP2uvrA assessed as number of revertants per plate at 15 ug/plate in presence of rat liver S9 fraction by Ames test (reference value: 42 +/- 6). Type of data set: toxicity.
Data set [20] deals with Salmonella typhimurium. The data set is described as follows: Genotoxicity in Salmonella typhimurium TA1537 assessed as number of revertants per plate at 1500 ug/plate in presence of rat liver S9 fraction by Ames test (reference value: 11 +/- 4). It is filed as toxicity. The note with it: salmonella enterica subsp. enterica serovar typhimurium.
Data set [21] relates to Plasmodium falciparum. As to the kind of experiment: Antimalarial activity against intraerythrocytic stage of Plasmodium falciparum assessed as time required for maximal killing effect at 30 times IC50 preincubated for 24 hrs followed by [3H]-hypoxanthine addition measured after 24 hrs by scintillation counting method. It is filed as functional. In a few lines:
(§2)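 In vitro P. falciparum parasite reduction ratio assay run at 10×, 30× and 100× IC50. Derived parameters: lag phase (time to maximal killing), PRR (parasites killed per life cycle) and PCT99.9% (time to clear 99.9% of the initial parasite population).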

The test system of data set [22] is Salmonella typhimurium. As to the kind of experiment: Genotoxicity in Salmonella typhimurium TA1537 assessed as number of revertants per plate at 5 ug/plate in absence of rat liver S9 fraction by Ames test (reference value: 19 +/- 9). Type of data set: toxicity. Conditions: salmonella enterica subsp. enterica serovar typhimurium.
The subject of data set [23] is Escherichia coli. The data set is described as follows: Genotoxicity in Escherichia coli WP2uvrA assessed as number of revertants per plate at 1500 ug/plate in absence of rat liver S9 fraction by Ames test (reference value: 45 +/- 9). Type of data set: toxicity.
Data set [24] relates to Plasmodium falciparum. As to the kind of experiment: Antimalarial activity against intraerythrocytic stage of Plasmodium falciparum assessed as parasite reduction ratio at 30 times IC50 preincubated for 24 hrs followed by [3H]-hypoxanthine addition measured after 24 hrs by scintillation counting method. It is filed as functional. In a few lines: as §2
For data set [25], the system named is Salmonella typhimurium. The data set is described as follows: Genotoxicity in Salmonella typhimurium TA100 assessed as number of revertants per plate at 1.5 ug/plate in absence of rat liver S9 fraction by Ames test (reference value: 154 +/- 9). Type of data set: toxicity. The note with it: salmonella enterica subsp. enterica serovar typhimurium.
A short description of data set [26]: AUC (0 to infinity) in Beagle dog at 5 mg/kg, iv by HPLC/MS analysis. Type of data set: ADME, organism-based, Canis lupus familiaris. Also on record: dose 5 mg/kg, time infinity, route intravenous. The note with it: in vivo.
The subject of data set [27] is Rattus norvegicus. The data set is described as follows: Genotoxicity in rat assessed as micronucleated polychromatic erythrocytes in bone marrow at 2000 mg/kg administered via oral gavage measured after 24 hrs post dose by micronucleus assay (reference value: 0.07 +/- 0.05%). It is filed as toxicity, organism-based. The note with it: in vivo.
Data set [28] concerns Salmonella typhimurium. As to the kind of experiment: Genotoxicity in Salmonella typhimurium TA1535 assessed as number of revertants per plate at 1500 ug/plate in absence of rat liver S9 fraction by Ames test (reference value: 10 +/- 3). Type of data set: toxicity. Conditions: salmonella enterica subsp. enterica serovar typhimurium.

On to `Cc1c(Oc2cnc(C(=O)N3CC(O)(C(C)C)C3)cn2)ccc2c1B(O)OC2`, for which the survival at 11 mg/kg in [1] and in data set [2] was 20% throughout.

Regarding `Cc1c(Oc2cnc(C(=O)NC(C)CO)cn2)ccc2c1B(O)OC2` (stereo not drawn), the survival at 1 mg/kg in data set [3] and in [4] was 20% throughout. Further, in [5], the survival at 0.3 mg/kg is 100%. In addition, in [6], the survival at 3 mg/kg is 100%.

With `Cc1c(Oc2cnc(C(=O)N3CC(C)(O)C3)cn2)ccc2c1B(O)OC2`, the Activity in [7] worked out at 10; in data set [8], 13; in data set [9], 11; in data set [11], 0.74%; in data set [13], 14; in data set [14], 20. Moreover, the Activity in [15] was 13; in [16] it was 148; in [18], 155; in data set [19] it was 50; in [20], 8; in data set [22], 15. Also, the Activity was 33 in data set [23], 144 in data set [25], 0.09% in [27] and 7 in data set [28]. For the same molecule, the IC50 in data set [10] amounted to 54 nM. In addition, the AUC(0-inf) in data set [12] worked out at 214 µg·h/mL; in [17], 21.7 µg·h/mL; in [26], 168 µg·h/mL. For the same molecule, the Time in data set [21] was found to be 0 h. Also, in [24], the “log(ratio)” value came to 4.9.

A word on the IC50: it is the midpoint of a concentration-inhibition curve. The AUC(0-inf) is the area under the concentration-time curve extrapolated to infinity. Read a high AUC(0-inf) as more exposure.

For the origin of these results see ChEMBL document CHEMBL4038305, “Benzoxaborole Antimalarial Agents. Part 5. Lead Optimization of Novel Amide Pyrazinyloxy Benzoxaboroles and Identification of a Preclinical Candidate” (J Med Chem, 2017).
